{
  "source": "paper PMC6474823",
  "about": "(Molecular cell, 2019)",
  "target": "Hck^3D V284C (Homo sapiens, UniProt P08631, V276C)",
  "sequence (P08631 81-526 V276C)": "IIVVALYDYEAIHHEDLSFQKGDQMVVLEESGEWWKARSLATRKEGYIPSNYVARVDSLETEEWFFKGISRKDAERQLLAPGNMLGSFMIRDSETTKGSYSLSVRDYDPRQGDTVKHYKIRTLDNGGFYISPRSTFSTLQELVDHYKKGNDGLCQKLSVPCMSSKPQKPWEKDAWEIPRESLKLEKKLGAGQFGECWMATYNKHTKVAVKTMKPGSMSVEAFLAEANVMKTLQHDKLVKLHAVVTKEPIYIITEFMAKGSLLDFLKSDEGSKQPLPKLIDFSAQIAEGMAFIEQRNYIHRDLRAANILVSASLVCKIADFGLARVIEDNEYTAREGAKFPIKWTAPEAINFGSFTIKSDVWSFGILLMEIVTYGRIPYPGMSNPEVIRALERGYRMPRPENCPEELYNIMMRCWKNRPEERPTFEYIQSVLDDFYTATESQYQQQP",
  "experiment": "Inhibitor IC50 determination, fluorescent SFK peptide kinase assay",
  "format": "biochemical",
  "conditions": "1 mM ATP",
  "method_in_brief": "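Kinase concentrations were set in the linear range by prior titration: Src3D WT or V284C at 7.5 nM, Hck3D WT or V284C at 5 nM. Kinase was incubated 30 min with test compound (30 μM top, 3-fold serial dilutions, 10 points) and 1 mM ATP in HEPES pH 7.5 buffer with MgCl2, EGTA, BSA, vanadate and BME. Then 20 μM pyrene-labelled SFK peptide was added for 2 h. Fluorescence was read at ex 344/em 405 nm, in triplicate.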",
  "data": [
    {"smiles": "CNC(=O)C(C#N)=Cc1c(C#Cc2cc(NC(=O)c3cccc(C(F)(F)F)c3)ccc2C)c2cncnc2n1CCOC", "note": "[compound 3, (E)- and (Z)-N-(3-((6-(2-cyano-3-(methylamino)-3-oxoprop-1-en-1-yl)-7-(2-methoxyethyl)-7H-pyrrolo[2,3-d]pyrimidin-5-yl)ethynyl)-4-methylphenyl)-3-(trifluoromethyl)benzamide]", "values": [
      {"measurement": "inhibition of Hck V284C (IC50, Figure 4C)", "value": "potently inhibited"}
    ]}
  ]
}
